How the values were obtained:
Assay type in all cases: ADME, organism-based
Brain [1] = experiment: Drug uptake in C57BL/6 mouse brain at 6 umol/kg, po dosed in HS15/propylenglycol/citrate buffer, pH 4.75, 50 mM (10/5/85, v/v/v) measured 1 hr post dosing by LC/MS/MS analysis; conditions: in vivo, pH 4.75, 1 h
Summary of the method: (§1)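 Male C57BL/6 mice dosed by oral gavage, 10 mL/kg. Blood sampled 0.25, 0.5, 1, 2, 4, 6 h; brain at 1 and/or 4 h; n = 3 per time. Blood acetonitrile-precipitated, brain water-homogenized then precipitated; LC-MS/MS with weighted linear calibration.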

[2] = AUC (0 to infinity) in C57BL/6 mouse at 6 umol/kg, po dosed in HS15/propylenglycol/citrate buffer, pH 4.75, 50 mM (10/5/85, v/v/v) by LC/MS/MS analysis; set-up: dose 6 umol/kg, time infinity, route oral; conditions: plasma
Summary of the method: (§2)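 Male C57BL/6 mice were dosed by oral gavage at 10 mL/kg. Blood was sampled at 0.25, 0.5, 1, 2, 4 and 6 h postdose, extracted by acetonitrile precipitation and quantified by LC-MS/MS (typical LLOQ 0.4 ng/mL). AUCinf was obtained by noncompartmental analysis of concentration–time profiles, weighting 1/Y, with at least three terminal log-linear points.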

[3] = AUC (0 to infinity) in C57BL/6 mouse at 60 umol/kg, po dosed in HS15/propylenglycol/citrate buffer, pH 4.75, 50 mM (10/5/85, v/v/v) by LC/MS/MS analysis; set-up: dose 60 umol/kg, route oral, time infinity; conditions: plasma; summary of the method: as §2
[4] = Oral bioavailability in C57BL/6 mouse at 6 umol/kg dosed in carboxymethyl cellulose 0.5% w/v in water/Tween 80 (99.5/0.5, v/v) by LC/MS/MS analysis; conditions: in vivo
Summary of the method: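 Oral gavage (10 mL/kg) to male C57BL/6 mice with iv reference segment (2 μmol/kg, NMP/blank plasma 10:90). Noncompartmental analysis of LC-MS/MS blood profiles, 1/Y weighting; %F = dose-normalized oral AUC / dose-normalized iv AUC × 100, assuming linear pharmacokinetics between doses.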

Brain [5] = experiment: Drug uptake in C57BL/6 mouse brain at 2 umol/kg, iv dosed in N-methyl pyrrolidone/blank plasma (10:90 v/v) measured 4 hrs post dosing by LC/MS/MS analysis; conditions: in vivo
Summary of the method: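 Male C57BL/6 mice, saphenous vein injection under light anesthesia, 5 mL/kg. Blood at 5, 30 min and 1, 2, 4, 6, 8 h; brain at 5 min, 1, 4, 8 h; n = 3/time. LC-MS/MS after acetonitrile precipitation (brain water-homogenized). Noncompartmental analysis, 1/Y weighting, terminal slope from ≥3 points.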

Brain [6] = experiment: Drug uptake in C57BL/6 mouse brain at 6 umol/kg, po dosed in carboxymethyl cellulose 0.5% w/v in water/Tween 80 (99.5/0.5, v/v) measured 1 hr post dosing by LC/MS/MS analysis; conditions: in vivo; summary of the method: as §1
[7] = AUC (0 to infinity) in C57BL/6 mouse at 60 umol/kg, po dosed in carboxymethyl cellulose 0.5% w/v in water/Tween 80 (99.5/0.5, v/v) by LC/MS/MS analysis; set-up: dose 60 umol/kg, route oral, time infinity; conditions: in vivo; summary of the method: as §2
[8] = Ratio of drug uptake in brain to blood in C57BL/6 mouse at 60 umol/kg, po dosed in carboxymethyl cellulose 0.5% w/v in water/Tween 80 (99.5/0.5, v/v) measured 1 hr post dosing by LC/MS/MS analysis; summary of the method: as §1

Compound | Drug uptake (Brain [1]) | AUC(0-inf) [2] | AUC(0-inf) [3] | bioavailability [4] | Drug uptake (Brain [5]) | Drug uptake (Brain [6]) | AUC(0-inf) [7] | Kp at 1 h [8]
CC(C)(C)c1cccc(CN[C@H]2CS(=O)(=O)C[C@@H](Cc3cc(F)c(N)c(OC(C(F)(F)F)C(F)(F)F)c3)[C@@H]2O)c1 | 0.02 nmol/g | 0.398 µM·h | 4.07 µM·h |  |  |  |  | 
CC(C)(C)c1cccc(CN[C@H]2CS(=O)(=O)C[C@@H](Cc3cc(F)c(N)c(OCC(F)(F)F)c3)[C@@H]2O)c1 |  |  |  | 52% | 0.01 nmol/g | 0.08 nmol/g | 14.8 µM·h | 0.3
